Data as given in ChEMBL document CHEMBL3352470, “New ent-kauranes from the fruits of Annona glabra and their inhibitory nitric oxide production in LPS-stimulated RAW264.7 macrophages” (Bioorg Med Chem Lett, 2015).

What was measured:
RAW264.7 [1] = assay: Cytotoxicity against mouse RAW264.7 cells at 30 uM by MTT assay relative to control; type: cell-based; settings: raw264.7, 30 µM
RAW264.7 [2] = assay: Inhibition of LPS-induced nitric oxide production in mouse RAW264.7 cells at 30 uM after 24 hrs by Griess assay relative to vehicle-treated control; type: functional; settings: RAW264.7, 24 h
Procedure, shortened: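 RAW 264.7 cells were seeded at 5×10^5 cells/mL. After 3 h they were pretreated with compound at 3, 10 and 30 µM, then 1 µg/mL LPS was added for 24 h. Supernatant nitrite was measured by the Griess reaction. Controls were unstimulated cells, LPS alone and dexamethasone. Values are mean ± SD of three independent experiments.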

RAW264.7 [3] = assay: Inhibition of LPS-induced nitric oxide production in mouse RAW264.7 cells after 24 hrs by Griess assay relative to vehicle-treated control; type: functional, cell-based; settings: RAW264.7, 24 h
Procedure, shortened: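 RAW 264.7 cells were seeded at 5×10^5 cells/mL. After 3 h they were pretreated with compound at a series of concentrations chosen from the screening results, then stimulated 24 h with 1 µg/mL LPS. Nitrite in the supernatant was read by the Griess reaction. IC50 came from the dose-dependent inhibition. Dexamethasone was the positive control.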

Row | Structure (SMILES) | IC50 (RAW264.7 [3]) [µM] | Activity (RAW264.7 [1]) | inhibition at 30 µM (RAW264.7 [2]) [%]
1 | C[C@@]12CCC[C@@](C)(C(=O)O[C@@H]3O[C@H](CO)[C@@H](O)[C@H](O)[C@H]3O)[C@H]1C[C@H](O)[C@@]13C[C@@H](CC[C@@H]21)[C@@H](CO)C3 | > 30 | Non-toxic | –
2 | C[C@@]12CCC[C@@](C)(C(=O)O)[C@H]1CC[C@@]13C[C@@H](CC[C@H]12)[C@](O)(CO)C3 | 14.3 | Non-toxic | 70.4
3 | C[C@@]12CCC[C@@](C)(C(=O)O)[C@H]1C[C@H](O)[C@@]13C[C@@H](CC[C@@H]21)[C@@](O)(CO)C3 | 0.39 | Non-toxic | 90

Further lines, with some results ahead:

Row | IC50 (RAW264.7 [3]) [µM] | Structure (SMILES) | Activity (RAW264.7 [1]) | inhibition at 30 µM (RAW264.7 [2]) [%]
4 | 0.32 | C[C@@]12CCC[C@@](C)(C=O)[C@H]1CC[C@@]13C[C@@H](CC[C@H]12)[C@](O)(CO)C3 | Non-toxic | 90
5 | 6.2 | CC1(C)CCC[C@]2(C)[C@@H]1CC[C@@]13C[C@@H](CC[C@H]12)[C@](O)(CO)C3 | Non-toxic | 70.4
6 | 0.01 | C[C@@]12CCC[C@@](C)(C(=O)O[C@@H]3O[C@H](CO)[C@@H](O)[C@H](O)[C@H]3O)[C@H]1C[C@H](O)[C@]13C=C(CO)[C@H](CC[C@@H]21)C3 | Non-toxic | 90
7 | > 30 | C[C@@]12CCC[C@@](C)(C(=O)O[C@@H]3O[C@H](CO)[C@@H](O)[C@H](O)[C@H]3O)[C@H]1CC[C@@]13C[C@@H](CC[C@H]12)[C@@](O)(CO)C3 | Non-toxic | –
8 | 17.1 | CC1(C)CCC[C@]2(C)[C@@H]1CC[C@@]13C[C@@H](CC[C@H]12)[C@@](O)(CO)C3 | Non-toxic | 70.4
